The subject of data set [1] is Norwalk virus. The experiment in a line: Antiviral activity against Norwalk virus infected in human HG23 cells assessed as inhibition of viral replication after 24 hrs by qRT-PCR. It counts as functional. Conditions: HG23, 24 h, read-out: ED50 (the source's name). In short, it runs like this:
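HG23 cells (Norwalk virus replicon-bearing), one day old at 80–90% confluence, exposed to graded compound levels from 0 (mock-DMSO) to 10 µM. NV genome quantified by qRT-PCR; ED50 for genome levels taken at 24 h post-treatment. Values averaged over at least two independent experiments, mean ± standard deviation.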
A general note: In qPCR the cycle at which signal appears reflects the starting amount.

A short description of data set [2]: Cytotoxicity against human HG23 cells after 48 hrs. It counts as cell-based. Conditions: read-out: TD50. In short, it runs like this:
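Replicon-harboring HG23 cells exposed to graded compound levels from 0 (mock-DMSO) to 320 µM for 48 h. Viability read with a commercial cell cytotoxicity assay kit, and the median toxic dose (TD50) was calculated from it.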

This passage reports EC50 and CC50 results from ChEMBL document CHEMBL1833900, “Potent inhibition of Norwalk virus by cyclic sulfamide derivatives” (Bioorg Med Chem, 2011).

With `CCCCc1ccc(CN2CCNS2(=O)=O)cc1`, the EC50 in data set [1] is above 10 µM. As for `O=S1(=O)N(CCN2CCOCC2)CCN1Cc1cccc(Oc2ccccc2)c1`, the CC50 at 48 h in data set [2] is 49 µM. For the compound `O=S1(=O)NCCN1Cc1cccc(Oc2ccccc2)c1`, in data set [2], the CC50 at 48 h was found to be 50 µM. In data set [1], the EC50 turned out to be 4.1 µM. The corresponding values for `O=S1(=O)NCCN1Cc1cccc(Oc2ccc(F)cc2)c1` are 98 µM and above 10 µM. With `O=S1(=O)NCCN1Cc1cccc(OCc2ccccc2)c1`, the CC50 at 48 h in data set [2] amounted to 18 µM. Also, the EC50 in data set [1] stood at 5.2 µM.

For the compound `O=S1(=O)NCCN1Cc1cccc(O)c1`, the EC50 in data set [1] was above 10 µM. Regarding `O=S1(=O)NCCN1Cc1ccc(Oc2ccccc2)cc1`, the CC50 at 48 h in data set [2] was 57 µM. Also, the EC50 in data set [1] was determined as 5.8 µM. The corresponding values for `CCCOc1ccc(CN2CCNS2(=O)=O)cc1` are 96 µM and 5.2 µM. The corresponding values for `O=S1(=O)NCCN1Cc1ccc(OCc2ccccc2)cc1` are 159 µM and 9.8 µM.

`CCOc1ccc(CN2CCNS2(=O)=O)cc1`: the EC50 in data set [1] was above 10 µM.

Turning to `CC(C)Oc1ccc(CN2CCNS2(=O)=O)cc1`, the EC50 in data set [1] is above 10 µM. The same measure, in the same setting: for `CCCCOc1ccc(CN2CCNS2(=O)=O)cc1` the value was 9.5 µM; for `CCCc1ccc(CN2CCNS2(=O)=O)cc1`, above 10 µM; for `CC(C)Cc1ccc(CN2CCNS2(=O)=O)cc1`, 9.7 µM.

Consider `CSc1ccc(CN2CCNS2(=O)=O)cc1`, for which the EC50 in data set [1] was above 10 µM.

As to `O=S1(=O)NCCN1Cc1ccc(OC(F)(F)F)cc1`, the EC50 in data set [1] was above 10 µM.

For `O=S1(=O)NCCN1Cc1cccc(OC(F)(F)F)c1`, the EC50 in data set [1] was above 10 µM.

In the case of `O=S1(=O)NCCN1Cc1cccc(Cl)c1`, in data set [1], the EC50 was above 10 µM. Same read-out and setting: for `COc1cccc(CN2CCNS2(=O)=O)c1` the value was above 10 µM; for `COc1ccc(CN2CCNS2(=O)=O)cc1`, above 10 µM; for `O=S1(=O)NCCN1Cc1ccc(Cl)cc1`, above 10 µM. On the same count and under the same terms, the same measure for `CC(C)(C)OC(=O)N1CCN(Cc2cn(Cc3ccccc3)nn2)S1(=O)=O`: above 10 µM; for `COc1ccc(Cn2cc(CN3CCN(C(=O)OC(C)(C)C)S3(=O)=O)nn2)cc1`: 9.8 µM. On the same count and under the same terms, for `O=S1(=O)NCCN1Cc1cn(Cc2ccccc2)nn1` the value was above 10 µM. Take `COc1ccc(Cn2cc(CN3CCNS3(=O)=O)nn2)cc1`: the EC50 in data set [1] was above 10 µM. The same measure, in the same setting: for `O=S1(=O)NCCN1CC1CCCN(Cc2ccccc2)C1` (configuration not stated) the value was above 10 µM; for `COC(=O)CN1CCN(Cc2cccc(Oc3ccccc3)c2)S1(=O)=O`, above 10 µM; for `COC(=O)CCN1CCN(Cc2cccc(Oc3ccccc3)c2)S1(=O)=O`, above 10 µM.

As for `COC(=O)CCCN1CCN(Cc2cccc(Oc3ccccc3)c2)S1(=O)=O`, the EC50 in data set [1] is above 10 µM. As to `COC(=O)CCCCN1CCN(Cc2cccc(Oc3ccccc3)c2)S1(=O)=O`, the CC50 at 48 h in data set [2] was 46 µM. In data set [1], the EC50 worked out at 9.7 µM.

Turning to `COC(=O)CCCCCCN1CCN(Cc2cccc(Oc3ccccc3)c2)S1(=O)=O`, the EC50 in data set [1] was above 10 µM.

For the compound `COC(=O)c1ccc(CN2CCN(Cc3cccc(Oc4ccccc4)c3)S2(=O)=O)cc1`, the EC50 in data set [1] is above 10 µM. In the case of `O=C(O)CN1CCN(Cc2cccc(Oc3ccccc3)c2)S1(=O)=O`, the CC50 at 48 h in data set [2] worked out at 48 µM. Moreover, the EC50 in data set [1] stood at 7.8 µM. With `O=C(O)CCN1CCN(Cc2cccc(Oc3ccccc3)c2)S1(=O)=O`, the EC50 in data set [1] is above 10 µM.

As for `O=C(O)CCCN1CCN(Cc2cccc(Oc3ccccc3)c2)S1(=O)=O`, the EC50 in data set [1] is above 10 µM. Take `O=C(O)CCCCN1CCN(Cc2cccc(Oc3ccccc3)c2)S1(=O)=O`: the CC50 at 48 h in data set [2] is 100 µM. Besides, the EC50 in data set [1] turned out to be 6.1 µM. Consider `O=C(O)CCCCCCN1CCN(Cc2cccc(Oc3ccccc3)c2)S1(=O)=O`, for which the EC50 in data set [1] is above 10 µM. Same read-out and setting: for `O=C(O)c1ccc(CN2CCN(Cc3cccc(Oc4ccccc4)c3)S2(=O)=O)cc1` the value was above 10 µM; for `CN1CCN(Cc2cccc(Oc3ccccc3)c2)S1(=O)=O`, above 10 µM. Still for that read-out and setting: the same measure for `CCN1CCN(Cc2cccc(Oc3ccccc3)c2)S1(=O)=O`: above 10 µM; for `N#CCN1CCN(Cc2cccc(Oc3ccccc3)c2)S1(=O)=O`: above 10 µM; for `O=S1(=O)N(Cc2ccccc2)CCN1Cc1cccc(Oc2ccccc2)c1`: above 10 µM. Consider `O=S1(=O)N(Cc2ccc(F)cc2)CCN1Cc1cccc(Oc2ccccc2)c1`, for which the EC50 in data set [1] is above 10 µM. As for `O=S1(=O)N(Cc2cccnc2)CCN1Cc1cccc(Oc2ccccc2)c1`, in data set [2], the CC50 at 48 h amounted to 53 µM. Besides, in data set [1], the EC50 came out at 8.1 µM. Turning to `NC(=O)CN1CCN(Cc2cccc(Oc3ccccc3)c2)S1(=O)=O`, the EC50 in data set [1] is above 10 µM. On to `O=S1(=O)N(CCN2CCCCC2)CCN1Cc1cccc(Oc2ccccc2)c1`, for which the CC50 at 48 h in data set [2] amounted to 9.8 µM. Further, the EC50 in data set [1] amounted to 4.3 µM.
